Laboratory results as given in the array DNA melting data of Ke et al. (doi:10.1101/2024.01.08.574731).

How the values were obtained:
[1] = melting temperature; fluorescence melt of hairpins on a sequencing array, two-state fit, raised by 9.35 °C to match UV melts; details: sodium 0.088 M
Outline: (§1)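 Melting temperature and folding enthalpy were derived from bootstrapped two-state fits. The fitted temperatures were raised by 9.35 °C to agree with UV melts, and four replicates were combined by inverse variance. The underlying data were Cy3 fluorescence images of library hairpins, with annealed Cy3 and quencher oligos, on a sequenced MiSeq flow cell in 50 mM Na-HEPES pH 8.0, 25 mM NaCl, taken in 2.5 °C steps up to 60 °C, normalised to pre-quench Cy3 and to control constructs.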

[2] = folding enthalpy; higher = less favourable; fluorescence melt of hairpins on a sequencing array, two-state fit; details: sodium 0.088 M
Outline: as §1

## GATCGTTTAACGATC ((((((...))))))
[1]
  Tm: 55.7 °C
[2]
  folding enthalpy: -36.6 kcal/mol

## GATCGTTTCACGATC ((((((...))))))
[1]
  Tm: 58.6 °C
[2]
  folding enthalpy: -33.5 kcal/mol

## GATCGTTTCCACGATC ((((((....))))))
[1]
  Tm: 54 °C
[2]
  folding enthalpy: -40.5 kcal/mol

## GATCGTTTTACGATC ((((((...))))))
[1]
  Tm: 60.1 °C
[2]
  folding enthalpy: -40.8 kcal/mol

## GATCTAAACATAGATC ((((((....))))))
[1]
  Tm: 37 °C
[2]
  folding enthalpy: -26.9 kcal/mol

## GATCTAAACGTAGATC ((((((....))))))
[1]
  Tm: 35.8 °C
[2]
  folding enthalpy: -28.7 kcal/mol

## GATCTAACCTAGATC ((((((...))))))
[1]
  Tm: 38.1 °C
[2]
  folding enthalpy: -29 kcal/mol

## GATCTAACGCTAGATC ((((((....))))))
[1]
  Tm: 38.1 °C
[2]
  folding enthalpy: -20.7 kcal/mol

## GATCTAAGAATAGATC ((((((....))))))
[1]
  Tm: 34 °C
[2]
  folding enthalpy: -20.4 kcal/mol

## GATCTAAGTCTAGATC ((((((....))))))
[1]
  Tm: 37.7 °C
[2]
  folding enthalpy: -25.4 kcal/mol

## GATCTAAGTTTAGATC ((((((....))))))
[1]
  Tm: 41.9 °C
[2]
  folding enthalpy: -30 kcal/mol

## GATCTAATTCTAGATC ((((((....))))))
[1]
  Tm: 37 °C
[2]
  folding enthalpy: -29.9 kcal/mol

## GATCTACAACTAGATC ((((((....))))))
[1]
  Tm: 34.1 °C
[2]
  folding enthalpy: -25.6 kcal/mol

## GATCTACACTTAGATC ((((((....))))))
[1]
  Tm: 43.4 °C
[2]
  folding enthalpy: -44.7 kcal/mol

## GATCTACATGTAGATC ((((((....))))))
[1]
  Tm: 52.5 °C
[2]
  folding enthalpy: -45.9 kcal/mol

## GATCTACATTTAGATC ((((((....))))))
[1]
  Tm: 39 °C
[2]
  folding enthalpy: -35.3 kcal/mol

## GATCTACCATAGATC ((((((...))))))
[1]
  Tm: 37.5 °C
[2]
  folding enthalpy: -30.5 kcal/mol

## GATCTACGACTAGATC ((((((....))))))
[1]
  Tm: 35 °C
[2]
  folding enthalpy: -32.1 kcal/mol

## GATCTACGAGTAGATC ((((((....))))))
[1]
  Tm: 52.3 °C
[2]
  folding enthalpy: -37.8 kcal/mol

## GATCTACGCATAGATC ((((((....))))))
[1]
  Tm: 42.7 °C
[2]
  folding enthalpy: -28.5 kcal/mol

## GATCTACGGCTAGATC ((((((....))))))
[1]
  Tm: 37.1 °C
[2]
  folding enthalpy: -28.7 kcal/mol

## GATCTACGGTAGATC ((((((...))))))
[1]
  Tm: 41.4 °C
[2]
  folding enthalpy: -37.3 kcal/mol

## GATCTACGTCTAGATC ((((((....))))))
[1]
  Tm: 40.7 °C
[2]
  folding enthalpy: -20.7 kcal/mol

## GATCTACGTTTAGATC ((((((....))))))
[1]
  Tm: 39.1 °C
[2]
  folding enthalpy: -32.4 kcal/mol

## GATCTACTATTAGATC ((((((....))))))
[1]
  Tm: 38.6 °C
[2]
  folding enthalpy: -33.1 kcal/mol

## GATCTACTCTAGATC ((((((...))))))
[1]
  Tm: 40.6 °C
[2]
  folding enthalpy: -31 kcal/mol

## GATCTAGAAGTAGATC ((((((....))))))
[1]
  Tm: 39.9 °C
[2]
  folding enthalpy: -27.6 kcal/mol

## GATCTAGAGATAGATC ((((((....))))))
[1]
  Tm: 39.1 °C
[2]
  folding enthalpy: -26.2 kcal/mol

## GATCTAGAGCTAGATC ((((((....))))))
[1]
  Tm: 39.4 °C
[2]
  folding enthalpy: -29.4 kcal/mol

## GATCTAGATATAGATC ((((((....))))))
[1]
  Tm: 46.8 °C
[2]
  folding enthalpy: -34.4 kcal/mol

## GATCTAGCCGTAGATC ((((((....))))))
[1]
  Tm: 44.5 °C
[2]
  folding enthalpy: -31.2 kcal/mol

## GATCTAGCCTTAGATC ((((((....))))))
[1]
  Tm: 44.4 °C
[2]
  folding enthalpy: -38.6 kcal/mol

## GATCTAGGATTAGATC ((((((....))))))
[1]
  Tm: 44.8 °C
[2]
  folding enthalpy: -29.1 kcal/mol

## GATCTAGGCGTAGATC ((((((....))))))
[1]
  Tm: 45.4 °C
[2]
  folding enthalpy: -32.4 kcal/mol

## GATCTAGGTATAGATC ((((((....))))))
[1]
  Tm: 47.5 °C
[2]
  folding enthalpy: -34.7 kcal/mol

## GATCTAGGTCTAGATC ((((((....))))))
[1]
  Tm: 46.2 °C
[2]
  folding enthalpy: -37.1 kcal/mol

## GATCTAGTCCTAGATC ((((((....))))))
[1]
  Tm: 47.4 °C
[2]
  folding enthalpy: -31.9 kcal/mol

## GATCTAGTCTAGATC ((((((...))))))
[1]
  Tm: 41.1 °C
[2]
  folding enthalpy: -34.2 kcal/mol

## GATCTAGTTCTAGATC ((((((....))))))
[1]
  Tm: 46.6 °C
[2]
  folding enthalpy: -34.8 kcal/mol

## GATCTATACCTAGATC ((((((....))))))
[1]
  Tm: 43.2 °C
[2]
  folding enthalpy: -34.7 kcal/mol

## GATCTATACTTAGATC ((((((....))))))
[1]
  Tm: 45.6 °C
[2]
  folding enthalpy: -46.9 kcal/mol

## GATCTATAGTAGATC ((((((...))))))
[1]
  Tm: 38.6 °C
[2]
  folding enthalpy: -22.4 kcal/mol

## GATCTATATCTAGATC ((((((....))))))
[1]
  Tm: 36.2 °C
[2]
  folding enthalpy: -27.6 kcal/mol

## GATCTATCATTAGATC ((((((....))))))
[1]
  Tm: 42.1 °C
[2]
  folding enthalpy: -28.2 kcal/mol

## GATCTATCTCTAGATC ((((((....))))))
[1]
  Tm: 39.6 °C
[2]
  folding enthalpy: -28.3 kcal/mol

## GATCTATCTGTAGATC ((((((....))))))
[1]
  Tm: 42.9 °C
[2]
  folding enthalpy: -33.9 kcal/mol

## GATCTATGACTAGATC ((((((....))))))
[1]
  Tm: 37.1 °C
[2]
  folding enthalpy: -26.7 kcal/mol

## GATCTATGCCTAGATC ((((((....))))))
[1]
  Tm: 41 °C
[2]
  folding enthalpy: -33.3 kcal/mol

## GATCTATGTATAGATC ((((((....))))))
[1]
  Tm: 48.2 °C
[2]
  folding enthalpy: -36.9 kcal/mol

## GATCTATTGATAGATC ((((((....))))))
[1]
  Tm: 44.7 °C
[2]
  folding enthalpy: -28.8 kcal/mol

## GATCTCAAATGAGATC ((((((....))))))
[1]
  Tm: 50 °C
[2]
  folding enthalpy: -37.8 kcal/mol

## GATCTCAACGGAGATC ((((((....))))))
[1]
  Tm: 52.3 °C
[2]
  folding enthalpy: -35 kcal/mol

## GATCTCAAGGAGATC ((((((...))))))
[1]
  Tm: 54.2 °C
[2]
  folding enthalpy: -37.4 kcal/mol

## GATCTCAATGAGATC ((((((...))))))
[1]
  Tm: 50.6 °C
[2]
  folding enthalpy: -35.9 kcal/mol

## GATCTCAATGGAGATC ((((((....))))))
[1]
  Tm: 51.5 °C
[2]
  folding enthalpy: -40.6 kcal/mol

## GATCTCACACGAGATC ((((((....))))))
[1]
  Tm: 52.4 °C
[2]
  folding enthalpy: -41.5 kcal/mol

## GATCTCACCCGAGATC ((((((....))))))
[1]
  Tm: 53.1 °C
[2]
  folding enthalpy: -39.5 kcal/mol

## GATCTCACCTGAGATC ((((((....))))))
[1]
  Tm: 53.5 °C
[2]
  folding enthalpy: -44.1 kcal/mol

## GATCTCAGAAGAGATC ((((((....))))))
[1]
  Tm: 50.6 °C
[2]
  folding enthalpy: -33.5 kcal/mol

## GATCTCAGCAGAGATC ((((((....))))))
[1]
  Tm: 58.2 °C
[2]
  folding enthalpy: -31.9 kcal/mol

## GATCTCAGGAGAGATC ((((((....))))))
[1]
  Tm: 50.8 °C
[2]
  folding enthalpy: -34.7 kcal/mol

## GATCTCAGGCGAGATC ((((((....))))))
[1]
  Tm: 51.5 °C
[2]
  folding enthalpy: -27.7 kcal/mol

## GATCTCAGGGAGATC ((((((...))))))
[1]
  Tm: 54.5 °C
[2]
  folding enthalpy: -29.5 kcal/mol

## GATCTCAGGGGAGATC ((((((....))))))
[1]
  Tm: 52.5 °C
[2]
  folding enthalpy: -34.4 kcal/mol

## GATCTCATAGGAGATC ((((((....))))))
[1]
  Tm: 51.2 °C
[2]
  folding enthalpy: -38.1 kcal/mol

## GATCTCATCGAGATC ((((((...))))))
[1]
  Tm: 55.8 °C
[2]
  folding enthalpy: -36.1 kcal/mol

## GATCTCATCTGAGATC ((((((....))))))
[1]
  Tm: 53.6 °C
[2]
  folding enthalpy: -39.9 kcal/mol

## GATCTCATGCGAGATC ((((((....))))))
[1]
  Tm: 52.1 °C
[2]
  folding enthalpy: -48.3 kcal/mol

## GATCTCATTCGAGATC ((((((....))))))
[1]
  Tm: 53.5 °C
[2]
  folding enthalpy: -39.4 kcal/mol

## GATCTCATTTGAGATC ((((((....))))))
[1]
  Tm: 55.5 °C
[2]
  folding enthalpy: -37.4 kcal/mol

## GATCTCCAAGAGATC ((((((...))))))
[1]
  Tm: 49.8 °C
[2]
  folding enthalpy: -30.2 kcal/mol

## GATCTCCAATGAGATC ((((((....))))))
[1]
  Tm: 51.3 °C
[2]
  folding enthalpy: -34.2 kcal/mol
